Measurements: ChEMBL document CHEMBL1139690, “Comparison between two classes of selective EP(3) antagonists and their biological activities” (Bioorg Med Chem Lett, 2006)

What was measured:
[1] = target: T1, Prostaglandin E2 receptor EP1 subtype (Homo sapiens, UniProt P34995); assay: Binding affinity to EP1 receptor
T1 sequence (P34995 whole entry): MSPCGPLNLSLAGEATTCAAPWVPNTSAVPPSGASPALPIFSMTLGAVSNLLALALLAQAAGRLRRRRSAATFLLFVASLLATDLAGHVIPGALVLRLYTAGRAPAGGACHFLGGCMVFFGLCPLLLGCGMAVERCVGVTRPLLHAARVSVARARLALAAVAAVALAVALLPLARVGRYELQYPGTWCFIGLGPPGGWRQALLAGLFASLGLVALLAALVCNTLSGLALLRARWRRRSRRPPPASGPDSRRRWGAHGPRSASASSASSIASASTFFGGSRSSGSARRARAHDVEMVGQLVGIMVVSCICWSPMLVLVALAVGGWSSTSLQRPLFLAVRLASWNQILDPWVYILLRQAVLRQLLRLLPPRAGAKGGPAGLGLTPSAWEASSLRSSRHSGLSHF

[2] = target: Prostaglandin E2 receptor EP2 subtype (Homo sapiens, UniProt P43116); assay: Binding affinity to EP2 receptor
Prostaglandin E2 receptor EP2 subtype, sequence (P43116 whole entry): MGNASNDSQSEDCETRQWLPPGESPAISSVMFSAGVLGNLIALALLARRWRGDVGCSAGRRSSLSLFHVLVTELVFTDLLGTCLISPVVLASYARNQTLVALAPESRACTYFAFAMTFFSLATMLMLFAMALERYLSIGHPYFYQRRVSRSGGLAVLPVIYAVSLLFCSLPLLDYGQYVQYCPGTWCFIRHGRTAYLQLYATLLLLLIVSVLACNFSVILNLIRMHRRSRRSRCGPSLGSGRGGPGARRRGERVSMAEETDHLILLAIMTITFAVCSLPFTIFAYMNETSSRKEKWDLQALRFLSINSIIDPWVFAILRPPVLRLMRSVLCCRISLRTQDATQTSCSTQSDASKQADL

[3] = target: T2, Prostaglandin E2 receptor EP3 subtype (Homo sapiens, UniProt P43115); assay: Binding affinity to EP3 receptor
T2 sequence (P43115 whole entry): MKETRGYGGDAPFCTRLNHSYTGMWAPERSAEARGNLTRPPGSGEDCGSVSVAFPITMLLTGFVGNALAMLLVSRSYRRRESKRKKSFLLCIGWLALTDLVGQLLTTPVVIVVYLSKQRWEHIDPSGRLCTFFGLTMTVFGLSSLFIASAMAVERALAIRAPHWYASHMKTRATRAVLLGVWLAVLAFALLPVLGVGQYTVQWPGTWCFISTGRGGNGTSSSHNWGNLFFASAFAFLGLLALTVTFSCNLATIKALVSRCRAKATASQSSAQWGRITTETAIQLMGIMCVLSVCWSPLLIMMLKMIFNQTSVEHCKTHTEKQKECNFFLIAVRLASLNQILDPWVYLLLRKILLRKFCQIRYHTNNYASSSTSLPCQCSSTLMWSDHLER

[4] = target: Prostaglandin E2 receptor EP4 subtype (Homo sapiens, UniProt P35408); assay: Binding affinity to EP4 receptor
Prostaglandin E2 receptor EP4 subtype, sequence (P35408 whole entry): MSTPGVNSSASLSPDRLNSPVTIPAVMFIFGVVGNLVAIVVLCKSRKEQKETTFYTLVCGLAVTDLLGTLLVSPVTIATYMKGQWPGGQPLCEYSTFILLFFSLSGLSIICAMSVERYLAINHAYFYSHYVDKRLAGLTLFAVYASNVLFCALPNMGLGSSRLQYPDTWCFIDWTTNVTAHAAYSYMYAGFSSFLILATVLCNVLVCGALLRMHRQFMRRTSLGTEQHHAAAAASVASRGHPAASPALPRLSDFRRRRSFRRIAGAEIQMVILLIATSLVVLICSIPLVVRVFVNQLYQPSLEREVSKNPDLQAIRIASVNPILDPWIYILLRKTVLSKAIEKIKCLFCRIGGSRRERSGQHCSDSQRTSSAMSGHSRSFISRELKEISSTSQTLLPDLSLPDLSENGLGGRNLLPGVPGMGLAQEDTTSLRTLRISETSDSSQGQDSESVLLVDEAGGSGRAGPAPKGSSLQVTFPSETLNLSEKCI

[5] = Bioavailability in Sprague-Dawley rat at 10 mg/kg, po and 5 mg/kg, iv; format: ADME, organism-based; settings: in vivo
[6] = Clearance in Sprague-Dawley rat at 10 mg/kg, po and 5 mg/kg, iv; format: ADME, organism-based; settings: in vivo
[7] = Half life in Sprague-Dawley rat at 10 mg/kg, po and 5 mg/kg, iv; format: ADME, organism-based; settings: in vivo
[8] = Cmax in Sprague-Dawley rat at 10 mg/kg, po and 5 mg/kg, iv after 30 mins; format: ADME, organism-based; settings: in vivo
Rattus norvegicus [9] = assay: Antiinflammatory activity against carrageenan-induced paw edema in po dosed rat; format: functional
Rattus norvegicus [10] = assay: Effect on carrageenan-induced paw hyperalgesia in po dosed rat; format: functional
Rattus norvegicus [11] = assay: Concentration in carrageenan-induced hyperalgesic rat at 5 mg/kg, po, 1 hr postdose; format: functional
Prostacyclin receptor = Prostacyclin receptor (Homo sapiens, UniProt P43119); assay: Binding affinity to IP receptor
Prostacyclin receptor, sequence (P43119 whole entry): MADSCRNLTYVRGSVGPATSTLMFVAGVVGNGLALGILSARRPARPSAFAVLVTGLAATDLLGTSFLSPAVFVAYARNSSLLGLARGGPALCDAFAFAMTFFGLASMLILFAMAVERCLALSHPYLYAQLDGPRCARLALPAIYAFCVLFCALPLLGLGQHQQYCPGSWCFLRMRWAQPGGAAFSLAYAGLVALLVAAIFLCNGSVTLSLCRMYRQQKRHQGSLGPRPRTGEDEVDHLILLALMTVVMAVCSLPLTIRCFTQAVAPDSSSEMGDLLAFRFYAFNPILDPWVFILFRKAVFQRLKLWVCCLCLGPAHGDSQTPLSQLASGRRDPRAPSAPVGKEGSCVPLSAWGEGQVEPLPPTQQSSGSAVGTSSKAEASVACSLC

Thromboxane A2 receptor = target: T3, Thromboxane A2 receptor (Homo sapiens, UniProt P21731); assay: Binding affinity to TP receptor
T3 sequence (P21731 whole entry): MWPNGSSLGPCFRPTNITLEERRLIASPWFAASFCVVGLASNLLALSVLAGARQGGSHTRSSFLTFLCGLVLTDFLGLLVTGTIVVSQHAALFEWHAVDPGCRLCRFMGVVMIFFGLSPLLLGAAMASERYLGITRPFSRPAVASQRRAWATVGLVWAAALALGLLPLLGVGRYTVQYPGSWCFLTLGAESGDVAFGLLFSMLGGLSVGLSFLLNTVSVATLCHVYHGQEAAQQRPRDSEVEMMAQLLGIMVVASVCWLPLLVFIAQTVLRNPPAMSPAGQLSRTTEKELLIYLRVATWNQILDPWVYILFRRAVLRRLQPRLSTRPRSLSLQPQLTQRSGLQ

[12] = target: Prostaglandin F2-alpha receptor (Homo sapiens, UniProt P43088); assay: Binding affinity to FP receptor
Prostaglandin F2-alpha receptor, sequence (P43088 whole entry): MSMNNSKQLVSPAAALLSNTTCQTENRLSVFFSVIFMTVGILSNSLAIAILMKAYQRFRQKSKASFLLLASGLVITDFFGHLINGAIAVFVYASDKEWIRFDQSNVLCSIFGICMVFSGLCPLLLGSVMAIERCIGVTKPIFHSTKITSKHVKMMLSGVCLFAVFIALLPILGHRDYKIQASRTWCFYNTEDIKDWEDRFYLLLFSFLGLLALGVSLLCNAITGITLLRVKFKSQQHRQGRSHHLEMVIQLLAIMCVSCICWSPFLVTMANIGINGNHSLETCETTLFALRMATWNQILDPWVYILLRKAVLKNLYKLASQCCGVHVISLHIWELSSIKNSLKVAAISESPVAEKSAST

[13] = target: T4, Prostaglandin D2 receptor (Homo sapiens, UniProt Q13258); assay: Binding affinity to DP receptor
T4 sequence (Q13258 whole entry): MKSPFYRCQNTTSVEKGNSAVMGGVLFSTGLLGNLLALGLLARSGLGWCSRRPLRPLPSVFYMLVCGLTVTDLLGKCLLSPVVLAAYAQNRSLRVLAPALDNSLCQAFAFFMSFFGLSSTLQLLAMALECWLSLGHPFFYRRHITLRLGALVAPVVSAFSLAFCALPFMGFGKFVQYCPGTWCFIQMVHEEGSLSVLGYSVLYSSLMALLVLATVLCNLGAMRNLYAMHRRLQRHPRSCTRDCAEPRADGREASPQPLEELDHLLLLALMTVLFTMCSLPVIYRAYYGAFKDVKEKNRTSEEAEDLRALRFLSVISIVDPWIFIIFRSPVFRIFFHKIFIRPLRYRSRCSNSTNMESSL

[14] = target: T2, Prostaglandin E2 receptor EP3 subtype; assay: Binding affinity to EP3 receptor in presence of HSA
[15] = target: T5, Prostaglandin E2 receptor EP3 subtype (Homo sapiens) (UniProt P43115); assay: Antagonistic activity at EP3 receptor assessed as inhibition of cAMP production in HEK EBNA cells; format: functional, cell-based; settings: HEK293-EBNA, filed as antagonist
T5 sequence (whole entry): T2 sequence (P43115 whole entry)

[16] = Stability in rat hepatocytes after 3 hrs; format: ADME, cell-based, Hepatocyte; settings: read-out: Stability
Outline: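 Incubation with rat hepatocytes for 3 h; percentage of parent compound recovered intact.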

[17] = Metabolism in human hepatocytes; format: ADME, cell-based, Hepatocyte; settings: read-out: Activity
Rattus norvegicus [18] = assay: Concentration in carrageenan-induced hyperalgesic rat at 10 mg/kg, po, 1 hr postdose; format: functional
Outline: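 Young 100 g rats from the hyperalgesia model given 10 mg/kg po in 0.5% methocel as sodium salts; plasma concentration measured 1 h post-dosing, at the time hyperalgesia was assessed.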

[19] = Cmax in Sprague-Dawley rat at 10 mg/kg, po and 5 mg/kg, iv after 1 hr; format: ADME, organism-based; settings: in vivo

Ki [1] [nM]	Ki [2] [nM]	Ki [3]	Ki [4]	bioavailability [5] [%]	clearance [6] [mL/min]	half-life [7] [h]	Ki (Prostacyclin receptor) [nM]	Ki (Thromboxane A2 receptor) [nM]	Ki [12] [nM]	Ki [13]	Ki [14]	SMILES	ED50 (Rattus norvegicus [9]) [mg/kg]	ED50 (Rattus norvegicus [10]) [mg/kg]	other results
> 100000	> 40000	3.2 nM (antagonist)	> 15000 nM	59	3.1	3	> 500	> 500	> 500	82 nM (antagonist)	46 nM (antagonist)	O=C(O)/C=C/c1ccccc1Cc1ccc2cc(OCc3ccccc3)ccc2c1	> 10	4.6	Cmax [8]: 28 µM; Activity (Rattus norvegicus [11]): 11 µM
39000	> 50000	0.6 nM (antagonist)	890 nM (antagonist)	72	1	4	> 500	> 500	> 500	> 500 nM	6.9 nM (antagonist)	COc1ccc(Br)cc1S(=O)(=O)NC(=O)/C=C/c1ccccc1Cc1ccc2ccccc2c1	3.3	3.3	Kb [15]: 0.6 nM; remaining at 3 h [16]: 30%; metabolised [17]: 36%; Activity (Rattus norvegicus [18]): 32 µM; Cmax [19]: 50 µM
